Laboratory results: ChEMBL document CHEMBL3286116, “Synthesis, biological evaluation and structure-activity correlation study of a series of imidazol-based compounds as Candida albicans inhibitors” (Eur J Med Chem, 2014)
≈ marks a conversion by molar mass, not a printed value.

Legend:
Format in all cases: functional
Candida albicans [1] = experiment: Antifungal activity against Candida albicans ATCC 90028 after 48 hrs by CLSI broth microdilution method; details: ATCC 90028, 48 h
Summary of the method: (§1)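 Yeast CLSI broth microdilution (M27-A3). Compounds dissolved in DMSO at 100× the top test concentration, then diluted as serial two-fold dilutions in RPMI 1640 to final 0.125–64. Inoculum was 1.0–1.5 × 10^3 cells mL−1, incubated at 35 °C and read for growth at 48 h. MIC is the lowest concentration giving ≥50% growth inhibition versus growth control. Reported as the median of five replicates and as the geometric mean.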

Candida albicans [2] = experiment: Antifungal activity against Candida albicans ATCC 20891 after 48 hrs by CLSI broth microdilution method; details: ATCC 20891, 48 h; summary of the method: as §1
Candida albicans [3] = experiment: Antifungal activity against Candida albicans PMC 1011 after 48 hrs by CLSI broth microdilution method; details: PMC 1011, 48 h; summary of the method: as §1
Pichia kudriavzevii [4] = experiment: Antifungal activity against Candida krusei DSM 6128 after 48 hrs by CLSI broth microdilution method; details: DSM 6128, 48 h; summary of the method: as §1
Pichia kudriavzevii [5] = experiment: Antifungal activity against Candida krusei PMC 0613 after 48 hrs by CLSI broth microdilution method; details: PMC 0613, 48 h; summary of the method: as §1
Candida tropicalis [6] = experiment: Antifungal activity against Candida tropicalis PMC 0910 after 48 hrs by CLSI broth microdilution method; details: PMC 0910, 48 h; summary of the method: as §1
Candida tropicalis [7] = experiment: Antifungal activity against Candida tropicalis DSM 11953 after 48 hrs by CLSI broth microdilution method; details: DSM 11953, 48 h; summary of the method: as §1
Candida parapsilosis [8] = experiment: Antifungal activity against Candida parapsilosis DSM 11224 after 48 hrs by CLSI broth microdilution method; details: Lodderomyces parapsilosis, DSM 11224, 48 h; summary of the method: as §1
Candida parapsilosis [9] = experiment: Antifungal activity against Candida parapsilosis ATCC 22019 after 48 hrs by CLSI broth microdilution method; details: Lodderomyces parapsilosis, ATCC 22019, 48 h; summary of the method: as §1
Nakaseomyces glabratus [10] = experiment: Antifungal activity against Candida glabrata PMC 0805 after 48 hrs by CLSI broth microdilution method; details: PMC 0805, 48 h; summary of the method: as §1
Nakaseomyces glabratus [11] = experiment: Antifungal activity against Candida glabrata PMC 0807 after 48 hrs by CLSI broth microdilution method; details: PMC 0807, 48 h; summary of the method: as §1
Cryptococcus neoformans [12] = experiment: Antifungal activity against Cryptococcus neoformans PMC 2123 after 72 hrs by CLSI broth microdilution method; details: PMC 2123, 72 h
Summary of the method: (§2)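 Cryptococcus neoformans tested by CLSI broth microdilution in RPMI 1640, with serial two-fold dilutions from DMSO stocks at 100× the top concentration, final 0.125–64. Inoculum was 1.0–1.5 × 10^3 cells mL−1 at 35 °C, with growth read at 72 h. MIC is the lowest concentration with ≥50% growth inhibition versus control. Median of five replicates, plus geometric mean.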

Cryptococcus neoformans [13] = experiment: Antifungal activity against Cryptococcus neoformans PMC 2136 after 72 hrs by CLSI broth microdilution method; details: PMC 2136, 72 h; summary of the method: as §2
Cryptococcus neoformans [14] = experiment: Antifungal activity against Cryptococcus neoformans PMC 2115 after 72 hrs by CLSI broth microdilution method; details: PMC 2115, 72 h; summary of the method: as §2
Cryptococcus neoformans [15] = experiment: Antifungal activity against Cryptococcus neoformans PMC 2103 after 72 hrs by CLSI broth microdilution method; details: PMC 2103, 72 h; summary of the method: as §2
Cryptococcus neoformans [16] = experiment: Antifungal activity against Cryptococcus neoformans PMC 2107 after 72 hrs by CLSI broth microdilution method; details: PMC 2107, 72 h; summary of the method: as §2
Cryptococcus neoformans [17] = experiment: Antifungal activity against Cryptococcus neoformans PMC 2102 after 72 hrs by CLSI broth microdilution method; details: PMC 2102, 72 h; summary of the method: as §2
Cryptococcus neoformans [18] = experiment: Antifungal activity against Cryptococcus neoformans DSM 11959 after 72 hrs by CLSI broth microdilution method; details: DSM 11959, 72 h; summary of the method: as §2
Cryptococcus neoformans [19] = experiment: Antifungal activity against Cryptococcus neoformans PMC 2111 after 72 hrs by CLSI broth microdilution method; details: PMC 2111, 72 h; summary of the method: as §2
[20] = test system: Trichophyton mentagrophytes; experiment: Antifungal activity against Trichophyton mentagrophytes DSM 4870 after 72 hrs by CLSI broth microdilution method; details: DSM 4870, 72 h
Summary of the method: (§3)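 Dermatophytes tested by CLSI broth microdilution for filamentous fungi (M38-A2). Serial two-fold dilutions of DMSO-dissolved compound in RPMI 1640, final 0.125–64. Inoculum was 0.4–5 × 10^4 CFU mL−1, incubated at 35 °C and read at 72 h. MIC80 is the lowest concentration giving ≥80% growth inhibition versus growth control. Median of five replicates, plus geometric mean.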

[21] = test system: Trichophyton mentagrophytes; experiment: Antifungal activity against Trichophyton mentagrophytes PMC 6515 after 72 hrs by CLSI broth microdilution method; details: PMC 6515, 72 h; summary of the method: as §3
[22] = test system: Trichophyton mentagrophytes; experiment: Antifungal activity against Trichophyton mentagrophytes PMC 6531 after 72 hrs by CLSI broth microdilution method; details: PMC 6531, 72 h; summary of the method: as §3
[23] = test system: Trichophyton mentagrophytes; experiment: Antifungal activity against Trichophyton mentagrophytes PMC 6509 after 72 hrs by CLSI broth microdilution method; details: PMC 6509, 72 h; summary of the method: as §3
[24] = test system: Trichophyton mentagrophytes; experiment: Antifungal activity against Trichophyton mentagrophytes PMC 6503 after 72 hrs by CLSI broth microdilution method; details: PMC 6503, 72 h; summary of the method: as §3
[25] = test system: Trichophyton mentagrophytes; experiment: Antifungal activity against Trichophyton mentagrophytes PMC 6552 after 72 hrs by CLSI broth microdilution method; details: PMC 6552, 72 h; summary of the method: as §3
Nannizzia gypsea [26] = experiment: Antifungal activity against Microsporum gypseum PMC 7303 after 72 hrs by CLSI broth microdilution method; details: PMC 7303, 72 h; summary of the method: as §3
Nannizzia gypsea [27] = experiment: Antifungal activity against Microsporum gypseum PMC 7331 after 72 hrs by CLSI broth microdilution method; details: PMC 7331, 72 h; summary of the method: as §3
Nannizzia gypsea [28] = experiment: Antifungal activity against Microsporum gypseum DSM 3824 after 72 hrs by CLSI broth microdilution method; details: DSM 3824, 72 h; summary of the method: as §3
Candida albicans [29] = experiment: Antifungal activity against Candida albicans PMC 1040R after 48 hrs by CLSI broth microdilution method; summary of the method: as §1
Candida albicans [30] = experiment: Antifungal activity against Candida albicans PMC 1041R after 48 hrs by CLSI broth microdilution method; summary of the method: as §1
Nakaseomyces glabratus [31] = experiment: Antifungal activity against Candida glabrata PMC 0850R after 48 hrs by CLSI broth microdilution method; summary of the method: as §1
Nakaseomyces glabratus [32] = experiment: Antifungal activity against Candida glabrata PMC 0851R after 48 hrs by CLSI broth microdilution method; summary of the method: as §1
Nakaseomyces glabratus [33] = experiment: Antifungal activity against Candida glabrata PMC 0852R after 48 hrs by CLSI broth microdilution method; summary of the method: as §1
Nakaseomyces glabratus [34] = experiment: Antifungal activity against Candida glabrata PMC 0853R after 48 hrs by CLSI broth microdilution method; summary of the method: as §1
Candida albicans [35] = experiment: Antifungal activity against Candida albicans PMC 1042R after 48 hrs by CLSI broth microdilution method; summary of the method: as §1
Candida albicans [36] = experiment: Ratio of fluconazole MIC to compound MIC for Candida albicans PMC 1040R after 48 hrs by CLSI broth microdilution method
Candida albicans [37] = experiment: Ratio of fluconazole MIC to compound MIC for Candida albicans PMC 1041R after 48 hrs by CLSI broth microdilution method
Nakaseomyces glabratus [38] = experiment: Ratio of fluconazole MIC to compound MIC for Candida glabrata PMC 0850R after 48 hrs by CLSI broth microdilution method
Nakaseomyces glabratus [39] = experiment: Ratio of fluconazole MIC to compound MIC for Candida glabrata PMC 0851R after 48 hrs by CLSI broth microdilution method
Nakaseomyces glabratus [40] = experiment: Ratio of fluconazole MIC to compound MIC for Candida glabrata PMC 0852R after 48 hrs by CLSI broth microdilution method
Nakaseomyces glabratus [41] = experiment: Ratio of fluconazole MIC to compound MIC for Candida glabrata PMC 0853R after 48 hrs by CLSI broth microdilution method
Candida albicans [42] = experiment: Ratio of fluconazole MIC to compound MIC for Candida albicans PMC 1042R after 48 hrs by CLSI broth microdilution method
Candida albicans [43] = experiment: Antifungal activity against Candida albicans ATCC 24433 after 48 hrs by CLSI broth microdilution method; details: ATCC 24433, 48 h; summary of the method: as §1
Candida albicans [44] = experiment: Antifungal activity against Candida albicans ATCC 3153 after 48 hrs by CLSI broth microdilution method; details: ATCC 3153, 48 h; summary of the method: as §1
Candida albicans [45] = experiment: Antifungal activity against Candida albicans ATCC 10231 after 48 hrs by CLSI broth microdilution method; details: ATCC 10231, 48 h; summary of the method: as §1
Candida albicans [46] = experiment: Antifungal activity against Candida albicans ATCC 76615 after 48 hrs by CLSI broth microdilution method; details: ATCC 76615, 48 h; summary of the method: as §1
Candida albicans [47] = experiment: Antifungal activity against Candida albicans ATCC 10261 after 48 hrs by CLSI broth microdilution method; details: ATCC 10261, 48 h; summary of the method: as §1

Structure (SMILES): O=C(O[C@H](Cn1ccnc1)c1ccc(Cl)cc1)N1CCN(c2ccc(Cl)cc2)CC1
- MIC50 (Candida albicans [1]): 0.125 µg/mL (≈ 0.281 µM)
- MIC50 (Candida albicans [2]): 0.25 µg/mL (≈ 0.561 µM)
- MIC50 (Candida albicans [3]): 0.125 µg/mL (≈ 0.281 µM)
- MIC50 (Pichia kudriavzevii [4]): 4 µg/mL (≈ 8.98 µM)
- MIC50 (Pichia kudriavzevii [5]): 0.5 µg/mL (≈ 1.12 µM)
- MIC50 (Candida tropicalis [6]): 2 µg/mL (≈ 4.49 µM)
- MIC50 (Candida tropicalis [7]): 4 µg/mL (≈ 8.98 µM)
- MIC50 (Candida parapsilosis [8]): 0.5 µg/mL (≈ 1.12 µM)
- MIC50 (Candida parapsilosis [9]): 0.5 µg/mL (≈ 1.12 µM)
- MIC50 (Nakaseomyces glabratus [10]): 0.5 µg/mL (≈ 1.12 µM)
- MIC50 (Nakaseomyces glabratus [11]): 4 µg/mL (≈ 8.98 µM)
- MIC50 (Cryptococcus neoformans [12]): 4 µg/mL (≈ 8.98 µM)
- MIC50 (Cryptococcus neoformans [13]): 4 µg/mL (≈ 8.98 µM)
- MIC50 (Cryptococcus neoformans [14]): 4 µg/mL (≈ 8.98 µM)
- MIC50 (Cryptococcus neoformans [15]): 4 µg/mL (≈ 8.98 µM)
- MIC50 (Cryptococcus neoformans [16]): 2 µg/mL (≈ 4.49 µM)
- MIC50 (Cryptococcus neoformans [17]): 4 µg/mL (≈ 8.98 µM)
- MIC50 (Cryptococcus neoformans [18]): 4 µg/mL (≈ 8.98 µM)
- MIC50 (Cryptococcus neoformans [19]): 2 µg/mL (≈ 4.49 µM)
- MIC80 [20]: 16 µg/mL (≈ 35.9 µM)
- MIC80 [21]: 4 µg/mL (≈ 8.98 µM)
- MIC80 [22]: 8 µg/mL (≈ 18 µM)
- MIC80 [23]: 8 µg/mL (≈ 18 µM)
- MIC80 [24]: 2 µg/mL (≈ 4.49 µM)
- MIC80 [25]: 1 µg/mL (≈ 2.25 µM)
- MIC80 (Nannizzia gypsea [26]): 1 µg/mL (≈ 2.25 µM)
- MIC80 (Nannizzia gypsea [27]): 1 µg/mL (≈ 2.25 µM)
- MIC80 (Nannizzia gypsea [28]): 8 µg/mL (≈ 18 µM)
- MIC50 (Candida albicans [29]): 32 µg/mL (≈ 71.9 µM)
- MIC50 (Candida albicans [30]): 4 µg/mL (≈ 8.98 µM)
- MIC50 (Nakaseomyces glabratus [31]): 4 µg/mL (≈ 8.98 µM)
- MIC50 (Nakaseomyces glabratus [32]): 8 µg/mL (≈ 18 µM)
- MIC50 (Nakaseomyces glabratus [33]): 4 µg/mL (≈ 8.98 µM)
- MIC50 (Nakaseomyces glabratus [34]): 4 µg/mL (≈ 8.98 µM)
- MIC50 (Candida albicans [35]): 1 µg/mL (≈ 2.25 µM)
- Ratio (Candida albicans [36]): 10
- Ratio (Candida albicans [37]): 10
- Ratio (Nakaseomyces glabratus [38]): 10
- Ratio (Nakaseomyces glabratus [39]): 10
- Ratio (Nakaseomyces glabratus [40]): 10
- Ratio (Nakaseomyces glabratus [41]): 10
- Ratio (Candida albicans [42]): 10
- MIC50 (Candida albicans [43]): 0.25 µg/mL (≈ 0.561 µM)
- MIC50 (Candida albicans [44]): 0.25 µg/mL (≈ 0.561 µM)
- MIC50 (Candida albicans [45]): 0.5 µg/mL (≈ 1.12 µM)
- MIC50 (Candida albicans [46]): 0.5 µg/mL (≈ 1.12 µM)
- MIC50 (Candida albicans [47]): 0.5 µg/mL (≈ 1.12 µM)
